{"source": "paper PMC6619501", "about": "(Nature microbiology, 2018)", "key": {"IκBα phosphorylation": {"tested_on": "IκBα phosphorylation", "assay": "Immunoblot analysis of p-IκBα in A.f-infected BMDMs", "assay_type": "cell-based, mouse", "settings": "unprimed WT BMDMs incubated with NF-κB inhibitor during fungal infection", "in_short": "(§1)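 Bone-marrow-derived macrophages from C57BL/6-background mice, 3×10^6 cells in DMEM with 10% FBS and 1% penicillin–streptomycin, left unprimed and given the NF-κB inhibitor class test compound. They were then infected with A. fumigatus A1160 conidia (malt-agar slants, 1 week) at MOI 20. Cells were lysed in 1× RIPA, and 15 μg protein was separated by SDS-PAGE, transferred to PVDF and probed for p-IκBα, total IκBα and IRF1 with HRP detection. Representative of ≥3 independent experiments.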"}, "IRF1": {"tested_on": "IRF1", "assay": "Immunoblot analysis of IRF1 in A.f-infected BMDMs", "assay_type": "cell-based, mouse", "settings": "unprimed WT BMDMs incubated with NF-κB inhibitor during fungal infection", "in_short": "as §1"}}}
{"smiles": "Cc1ccc(S(=O)(=O)/C=C/C#N)cc1", "note": "[Bay 11-7082]", "values": [{"measurement": "phosphorylation of IκBα", "setting": "IκBα phosphorylation", "result": "reduced"}, {"measurement": "IRF1 induction", "setting": "IRF1", "result": "reduced"}]}
